One assay has as its target Melanocortin receptor 5 (Mus musculus, UniProt P41149). The assay can be described thus: Agonist activity at mouse MC5R expressed in HEK293 cells by beta-galactosidase assay. It counts as functional, cell-based.
The target in assay [1] is Melanocyte-stimulating hormone receptor (Mus musculus, UniProt Q01727). The assay can be described thus: Agonist activity at mouse MC1R expressed in HEK293 cells by beta-galactosidase assay. It counts as functional, cell-based.
Assay [2] concerns the target T1, Melanocortin receptor 3 (Mus musculus, UniProt P33033). The experiment in a line: Agonist activity at mouse MC3R expressed in HEK293 cells by beta-galactosidase assay. It counts as functional, cell-based.
For assay [3], the species on record is Mus musculus. The experiment in a line: Selectivity for mouse MC1R over mouse MC4R.
The species entered for assay [4] is Mus musculus. The assay can be described thus: Selectivity for mouse MC1R over mouse MC5R.
The species entered for assay [5] is Mus musculus. The assay can be described thus: Selectivity for mouse MC1R over mouse MC3R.
In assay [6] the target is T2, Melanocortin receptor 4 (Mus musculus, UniProt P56450). The experiment in a line: Agonist activity at mouse MC4R expressed in HEK293 cells by beta-galactosidase assay. It counts as functional, cell-based.
For assay [7], the target named is Melanocortin receptor 3 (Mus musculus) (UniProt P33033). The assay can be described thus: Agonist activity at mouse MC3R expressed in HEK293 cells by beta-galactosidase assay at 100 uM relative to forskolin. It counts as functional, cell-based. To be noted: filed as agonist.
The target in assay [8] is T2, Melanocortin receptor 4. The experiment in a line: Displacement of MT2 from mouse MC4R expressed in HEK293 cells. It counts as cell-based. The procedure, abridged: (§1)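 Antagonism was measured in the same CRE/β-galactosidase assay in HEK-293 cells stably expressing the mouse receptor, as the dose-dependent competitive shift of MTII agonist response. pA2 was obtained by Schild analysis and converted to Ki. Values are means of duplicate wells from at least three independent experiments, ± SEM.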

Assay [9] has as its target Melanocortin receptor 4 (Mus musculus) (UniProt P56450). The assay can be described thus: Agonist activity at mouse MC4R expressed in HEK293 cells by beta-galactosidase assay at 100 uM relative to forskolin. It counts as functional, cell-based. The settings on record: filed as agonist.
The target of assay [10] is T1, Melanocortin receptor 3. The experiment in a line: Displacement of MT2 from mouse MC3R expressed in HEK293 cells. It counts as cell-based. The procedure, abridged:
as §1

Each structure is given as a SMILES string. A value given as a limit tells only on which side of the number the result lay.

T2 sequence (P56450 whole entry): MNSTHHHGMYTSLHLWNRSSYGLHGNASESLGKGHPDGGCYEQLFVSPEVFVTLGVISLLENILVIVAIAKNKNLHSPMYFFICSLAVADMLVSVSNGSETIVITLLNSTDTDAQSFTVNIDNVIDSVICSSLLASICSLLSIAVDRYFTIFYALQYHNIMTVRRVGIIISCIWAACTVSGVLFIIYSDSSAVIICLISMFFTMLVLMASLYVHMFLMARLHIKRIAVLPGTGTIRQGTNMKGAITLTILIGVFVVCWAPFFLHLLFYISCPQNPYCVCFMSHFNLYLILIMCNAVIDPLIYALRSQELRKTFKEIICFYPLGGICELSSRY
Melanocyte-stimulating hormone receptor, sequence (Q01727 whole entry): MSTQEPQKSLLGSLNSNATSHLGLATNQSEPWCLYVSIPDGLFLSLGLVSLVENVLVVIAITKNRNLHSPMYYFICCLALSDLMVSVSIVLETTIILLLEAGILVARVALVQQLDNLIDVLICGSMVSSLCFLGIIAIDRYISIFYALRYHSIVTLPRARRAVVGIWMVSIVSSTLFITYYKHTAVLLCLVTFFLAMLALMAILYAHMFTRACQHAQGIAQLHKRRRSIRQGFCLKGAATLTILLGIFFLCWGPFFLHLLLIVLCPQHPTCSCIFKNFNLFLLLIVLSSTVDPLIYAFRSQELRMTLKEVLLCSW
Melanocortin receptor 5, sequence (P41149 whole entry): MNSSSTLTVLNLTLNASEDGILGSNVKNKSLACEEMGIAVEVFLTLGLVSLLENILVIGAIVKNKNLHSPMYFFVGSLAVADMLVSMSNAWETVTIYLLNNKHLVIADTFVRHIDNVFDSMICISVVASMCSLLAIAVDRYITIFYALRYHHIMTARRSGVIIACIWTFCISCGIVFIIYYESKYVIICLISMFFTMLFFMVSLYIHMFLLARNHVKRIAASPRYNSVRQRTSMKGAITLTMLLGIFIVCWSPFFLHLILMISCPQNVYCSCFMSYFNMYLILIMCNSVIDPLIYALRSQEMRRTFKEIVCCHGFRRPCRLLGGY
Melanocortin receptor 3 (Mus musculus), sequence (P33033 whole entry): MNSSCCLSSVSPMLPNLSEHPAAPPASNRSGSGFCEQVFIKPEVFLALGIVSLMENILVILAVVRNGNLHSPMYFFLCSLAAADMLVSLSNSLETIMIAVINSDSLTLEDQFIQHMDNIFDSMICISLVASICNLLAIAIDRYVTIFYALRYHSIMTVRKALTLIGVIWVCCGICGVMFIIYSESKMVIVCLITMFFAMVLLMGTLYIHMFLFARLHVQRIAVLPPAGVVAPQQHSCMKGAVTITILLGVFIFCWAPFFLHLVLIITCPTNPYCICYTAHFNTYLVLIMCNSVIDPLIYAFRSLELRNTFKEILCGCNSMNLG
T1 sequence (P33033 whole entry): as above
Melanocortin receptor 4 (Mus musculus), sequence (P56450 whole entry): as the sequence (P56450 whole entry) above

Take `CC(C)C[C@H](NC(=O)[C@H](CCCCN)NC(=O)[C@H](CCCNC(=N)N)NC(=O)[C@H](C)NC(=O)[C@H](Cc1ccc(O)cc1)NC(=O)[C@@H]1CSSC[C@H](NC(=O)[C@H](Cc2ccc(O)cc2)NC(=O)[C@H](C)NC(=O)[C@@H](NC(=O)[C@H](C)NC(=O)[C@H](C)NC(=O)[C@@H]2CCCN2C(=O)[C@@H](N)CC(=O)O)[C@@H](C)O)C(=O)N[C@@H](CCCNC(=N)N)C(=O)N[C@H](Cc2ccccc2)C(=O)N[C@H](Cc2ccccc2)C(=O)N[C@@H](CC(N)=O)C(=O)N[C@@H](C)C(=O)N[C@@H](Cc2ccccc2)C(=O)N1)C(=O)O`: the EC50 (as a rule, the concentration giving half of the maximal effect) was 11.4 µM (agonist) on Melanocortin receptor 5, 0.064 µM (agonist) in [1], 63.3 µM (agonist) at Melanocortin receptor 3 [2] and 6.24 µM (agonist) on Melanocortin receptor 4 [6]. For the same molecule, the figures for the Selectivity ratio in the assay filed under Mus musculus [3], in the assay filed under Mus musculus [4] and in the assay filed under Mus musculus [5] were 98, 180 and 990, respectively.
Turning to `CC(C)C[C@H](NC(=O)[C@H](CCCCN)NC(=O)[C@H](CCCNC(=N)N)NC(=O)[C@H](C)NC(=O)[C@H](Cc1ccc(O)cc1)NC(=O)[C@@H]1CSSC[C@H](NC(=O)[C@H](Cc2ccc(O)cc2)NC(=O)[C@H](C)NC(=O)[C@@H](NC(=O)[C@H](C)NC(=O)[C@H](C)NC(=O)[C@@H]2CCCN2C(=O)[C@@H](N)CC(=O)O)[C@@H](C)O)C(=O)N[C@@H](CCCNC(=N)N)C(=O)N[C@@H](Cc2ccccc2)C(=O)N[C@H](Cc2ccccc2)C(=O)N[C@@H](CC(N)=O)C(=O)N[C@@H](C)C(=O)N[C@@H](Cc2ccccc2)C(=O)N1)C(=O)O` (stereo in doubt; 4), the EC50 on Melanocortin receptor 5 is 2.22 µM (agonist); in assay [1] it was 0.12 µM (agonist); on Melanocortin receptor 3 [2], 13.7 µM (agonist); at Melanocortin receptor 4 [6], 3.7 µM (agonist).
Take `CC(C)C[C@H](NC(=O)[C@H](CCCCN)NC(=O)[C@H](CCCNC(=N)N)NC(=O)[C@H](C)NC(=O)[C@H](Cc1ccc(O)cc1)NC(=O)[C@@H]1CSSC[C@H](NC(=O)[C@H](Cc2ccc(O)cc2)NC(=O)[C@H](C)NC(=O)[C@@H](NC(=O)[C@H](C)NC(=O)[C@H](C)NC(=O)[C@@H]2CCCN2C(=O)[C@@H](N)CC(=O)O)[C@@H](C)O)C(=O)N[C@H](CCCNC(=N)N)C(=O)N[C@@H](Cc2ccccc2)C(=O)N[C@@H](Cc2ccccc2)C(=O)N[C@@H](CC(N)=O)C(=O)N[C@@H](C)C(=O)N[C@@H](Cc2ccccc2)C(=O)N1)C(=O)O`: the EC50 is listed as 18.3 µM (agonist) at Melanocortin receptor 5, 6.33 µM (agonist) in assay [1] and 37.7 µM (agonist) on Melanocortin receptor 4 [6]. The Activity in assay [7] is 70%.
In the case of `CC(C)C[C@H](NC(=O)[C@H](CCCCN)NC(=O)[C@H](CCCNC(=N)N)NC(=O)[C@H](C)NC(=O)[C@H](Cc1ccc(O)cc1)NC(=O)[C@@H]1CSSC[C@H](NC(=O)[C@H](Cc2ccc(O)cc2)NC(=O)[C@H](C)NC(=O)[C@@H](NC(=O)[C@H](C)NC(=O)[C@H](C)NC(=O)[C@@H]2CCCN2C(=O)[C@@H](N)CC(=O)O)[C@@H](C)O)C(=O)N[C@@H](CCCNC(=N)N)C(=O)N[C@H](Cc2ccccc2)C(=O)N[C@@H](Cc2ccccc2)C(=O)N[C@@H](CC(N)=O)C(=O)N[C@@H](C)C(=O)N[C@@H](Cc2ccccc2)C(=O)N1)C(=O)O`, the EC50 was 1.41 µM (agonist) at Melanocortin receptor 5 and 0.093 µM (agonist) in [1]. For the same molecule, the Activity in assay [7] is 50%; in assay [9], 75%. Moreover, the pA2 (in general, the negative logarithm of the molar antagonist concentration that doubles the agonist concentration needed for the same response) was 6.56 at Melanocortin receptor 4 [8] and 6.14 at Melanocortin receptor 3 [10].
Turning to `CC(C)C[C@H](NC(=O)[C@H](CCCCN)NC(=O)[C@H](CCCNC(=N)N)NC(=O)[C@H](C)NC(=O)[C@H](Cc1ccc(O)cc1)NC(=O)[C@@H]1CSSC[C@H](NC(=O)[C@H](Cc2ccc(O)cc2)NC(=O)[C@H](C)NC(=O)[C@@H](NC(=O)[C@H](C)NC(=O)[C@H](C)NC(=O)[C@@H]2CCCN2C(=O)[C@@H](N)CC(=O)O)[C@@H](C)O)C(=O)N[C@H](CCCNC(=N)N)C(=O)N[C@H](Cc2ccccc2)C(=O)N[C@H](Cc2ccccc2)C(=O)N[C@@H](CC(N)=O)C(=O)N[C@@H](C)C(=O)N[C@@H](Cc2ccccc2)C(=O)N1)C(=O)O`, the EC50 on Melanocortin receptor 5 is 13.2 µM (agonist); in assay [1], 3.75 µM (agonist); on Melanocortin receptor 3 [2], 22.6 µM (agonist); at Melanocortin receptor 4 [6], 21.5 µM (agonist).
On the same counts, the results for `CC(C)C[C@H](NC(=O)[C@H](CCCCN)NC(=O)[C@H](CCCNC(=N)N)NC(=O)[C@H](C)NC(=O)[C@H](Cc1ccc(O)cc1)NC(=O)[C@@H]1CSSC[C@H](NC(=O)[C@H](Cc2ccc(O)cc2)NC(=O)[C@H](C)NC(=O)[C@@H](NC(=O)[C@H](C)NC(=O)[C@H](C)NC(=O)[C@@H]2CCCN2C(=O)[C@@H](N)CC(=O)O)[C@@H](C)O)C(=O)N[C@H](CCCNC(=N)N)C(=O)N[C@H](Cc2ccccc2)C(=O)N[C@@H](Cc2ccccc2)C(=O)N[C@@H](CC(N)=O)C(=O)N[C@@H](C)C(=O)N[C@@H](Cc2ccccc2)C(=O)N1)C(=O)O` are 4.6 µM (agonist), 1.75 µM (agonist), 5.51 µM (agonist) and 8.3 µM (agonist).
Take `CC(C)C[C@H](NC(=O)[C@H](CCCCN)NC(=O)[C@H](CCCNC(=N)N)NC(=O)[C@H](C)NC(=O)[C@H](Cc1ccc(O)cc1)NC(=O)[C@@H]1CSSC[C@H](NC(=O)[C@H](Cc2ccc(O)cc2)NC(=O)[C@H](C)NC(=O)[C@@H](NC(=O)[C@H](C)NC(=O)[C@H](C)NC(=O)[C@@H]2CCCN2C(=O)[C@@H](N)CC(=O)O)[C@@H](C)O)C(=O)N[C@H](CCCNC(=N)N)C(=O)N[C@@H](Cc2ccccc2)C(=O)N[C@H](Cc2ccccc2)C(=O)N[C@@H](CC(N)=O)C(=O)N[C@@H](C)C(=O)N[C@@H](Cc2ccccc2)C(=O)N1)C(=O)O`: the EC50 on Melanocortin receptor 5 is listed as 19.8 µM (agonist); in assay [1], 5.27 µM (agonist); on Melanocortin receptor 4 [6] it was 8.33 µM (agonist). The Activity in assay [7] was 70%.
On to `CC(C)C[C@H](NC(=O)[C@H](CCCCN)NC(=O)[C@H](CCCNC(=N)N)NC(=O)[C@H](C)NC(=O)[C@H](Cc1ccc(O)cc1)NC(=O)[C@@H]1CSSC[C@H](NC(=O)[C@H](Cc2ccc(O)cc2)NC(=O)[C@H](C)NC(=O)[C@@H](NC(=O)[C@H](C)NC(=O)[C@H](C)NC(=O)[C@@H]2CCCN2C(=O)[C@@H](N)CC(=O)O)[C@@H](C)O)C(=O)N[C@@H](CCCNC(=N)N)C(=O)N[C@@H](Cc2ccccc2)C(=O)N[C@H](Cc2ccccc2)C(=O)N[C@@H](CC(N)=O)C(=O)N[C@@H](C)C(=O)N[C@@H](Cc2ccccc2)C(=O)N1)C(=O)O` (stereo in doubt; 1), for which the EC50 at Melanocortin receptor 5 is > 100 µM (agonist); in assay [1] it was 0.96 µM (agonist). The pA2 at Melanocortin receptor 4 [8] was found to be 6.92; at Melanocortin receptor 3 [10] it was 6.15.

Source of the values: ChEMBL document CHEMBL1149298, “Stereochemical studies of the monocyclic agouti-related protein (103-122) Arg-Phe-Phe residues: conversion of a melanocortin-4 receptor antagonist into an agonist and results in the discovery of a potent and selective melanocortin-1 agonist” (J Med Chem, 2004).
